Experimental data: article PMC3437190 (Chemistry & biology, 2012)
Read-outs that look alike come from different tables or passages of the source.

Key:
[1] = molecular target: T1, RebC (Lentzea aerocolonigenes, UniProt Q8KI25); assay type: binding
T1 sequence (Q8KI25 1-529): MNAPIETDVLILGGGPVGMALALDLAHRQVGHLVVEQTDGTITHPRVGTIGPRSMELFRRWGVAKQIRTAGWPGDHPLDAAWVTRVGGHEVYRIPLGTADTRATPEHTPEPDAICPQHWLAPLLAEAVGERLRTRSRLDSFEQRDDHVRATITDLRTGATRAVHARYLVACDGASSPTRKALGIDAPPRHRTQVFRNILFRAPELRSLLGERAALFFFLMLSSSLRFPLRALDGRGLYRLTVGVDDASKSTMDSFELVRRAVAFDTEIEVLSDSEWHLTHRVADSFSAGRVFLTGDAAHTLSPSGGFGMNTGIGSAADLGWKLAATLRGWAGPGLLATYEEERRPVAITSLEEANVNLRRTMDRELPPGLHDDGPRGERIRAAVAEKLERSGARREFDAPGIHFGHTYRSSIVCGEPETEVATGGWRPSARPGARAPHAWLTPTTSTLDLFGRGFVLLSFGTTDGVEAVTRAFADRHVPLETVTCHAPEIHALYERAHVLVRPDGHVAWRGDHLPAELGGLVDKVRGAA
In short: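 Control ITC on RebC purified by Ni(II) affinity and Superdex-200 without the KBr/urea wash, retaining ~68% bound FAD. It tests fitting of partially occupied protein, since the fitting software assumes no ligand in the cell before the first injection. FAD titrated, at least triplicate runs. Single-site Kb converted to Kd.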

[2] = molecular target: T2, StaC (Streptomyces sp. TP-A0274, UniProt A3KBE8); assay: Isothermal titration calorimetry of FAD with FAD-free; assay type: binding
T2 sequence (A3KBE8 1-545): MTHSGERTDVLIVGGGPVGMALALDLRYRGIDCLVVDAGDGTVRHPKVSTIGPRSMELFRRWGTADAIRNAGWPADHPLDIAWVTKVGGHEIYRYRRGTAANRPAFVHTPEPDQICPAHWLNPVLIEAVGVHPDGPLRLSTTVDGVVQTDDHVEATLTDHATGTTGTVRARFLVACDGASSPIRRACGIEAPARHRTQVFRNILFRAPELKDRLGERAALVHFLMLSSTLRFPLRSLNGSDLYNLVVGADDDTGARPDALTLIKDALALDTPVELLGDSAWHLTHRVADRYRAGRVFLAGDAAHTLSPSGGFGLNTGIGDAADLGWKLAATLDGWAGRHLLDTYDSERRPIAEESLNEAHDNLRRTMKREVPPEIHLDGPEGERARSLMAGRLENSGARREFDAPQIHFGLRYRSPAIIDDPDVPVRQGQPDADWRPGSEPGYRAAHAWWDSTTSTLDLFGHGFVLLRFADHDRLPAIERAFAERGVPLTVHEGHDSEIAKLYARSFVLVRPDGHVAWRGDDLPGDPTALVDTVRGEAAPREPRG
In short: (§1)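 Recombinant His-tagged protein was expressed in Rosetta 2 (DE3) pLysS E. coli without added riboflavin (0.1 mM IPTG, 21°C, ~20 h). It was Ni(II)-affinity purified and gel-filtered on Superdex-200. The protein isolates free of FAD, so no stripping step was used. Concentration by A280 using theoretical extinction coefficient. FAD titrated by MicroCal ITC, at least triplicate runs. Single-site Kb converted to Kd.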

[3] = molecular target: T1, RebC; assay: Isothermal titration calorimetry of FAD with FAD-free; assay type: binding
In short: (§2)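 Recombinant His-tagged protein was expressed in Rosetta 2 (DE3) pLysS E. coli (0.1 mM IPTG, 21°C, ~20 h) and captured on Ni(II) resin. Flavin was stripped on-column with 2 M KBr/2 M urea, then the protein was eluted with 200 mM imidazole and gel-filtered on Superdex-200. Concentration by A280 using theoretical extinction coefficient. FAD titrated by MicroCal ITC, at least triplicate runs. Single-site Kb converted to Kd.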

[4] = molecular target: T3, InkE (Nonomuraea longicatena, UniProt Q27IF2); assay: Isothermal titration calorimetry of FAD with FAD-free; assay type: binding
T3 sequence (Q27IF2 1-525): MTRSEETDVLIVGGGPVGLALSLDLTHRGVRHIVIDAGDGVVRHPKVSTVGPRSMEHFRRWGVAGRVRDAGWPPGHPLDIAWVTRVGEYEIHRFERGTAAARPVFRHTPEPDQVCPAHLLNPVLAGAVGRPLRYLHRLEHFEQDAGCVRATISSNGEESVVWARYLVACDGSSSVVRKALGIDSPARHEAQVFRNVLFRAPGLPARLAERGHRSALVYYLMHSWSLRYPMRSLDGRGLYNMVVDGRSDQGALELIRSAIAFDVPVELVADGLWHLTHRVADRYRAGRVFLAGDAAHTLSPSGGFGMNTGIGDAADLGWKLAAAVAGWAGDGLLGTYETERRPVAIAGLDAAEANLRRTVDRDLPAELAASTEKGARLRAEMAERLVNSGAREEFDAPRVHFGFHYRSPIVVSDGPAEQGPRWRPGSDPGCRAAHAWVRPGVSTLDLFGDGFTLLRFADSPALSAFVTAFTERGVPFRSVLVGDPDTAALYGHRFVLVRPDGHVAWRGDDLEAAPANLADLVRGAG
In short: as §1

[5] = molecular target: RebC-10x (Lentzea aerocolonigenes, UniProt Q8KI25, A231S/E36D/F216V/G48S/Q117A/Q37A/R239N/R46K/T241V/T38G); assay: Isothermal titration calorimetry of FAD with FAD-free; assay type: binding
[6] = molecular target: T4, AtmC (Actinomadura melliaura, UniProt Q0H2X3); assay: Isothermal titration calorimetry of FAD with FAD-free; assay type: binding
T4 sequence (Q0H2X3 1-534): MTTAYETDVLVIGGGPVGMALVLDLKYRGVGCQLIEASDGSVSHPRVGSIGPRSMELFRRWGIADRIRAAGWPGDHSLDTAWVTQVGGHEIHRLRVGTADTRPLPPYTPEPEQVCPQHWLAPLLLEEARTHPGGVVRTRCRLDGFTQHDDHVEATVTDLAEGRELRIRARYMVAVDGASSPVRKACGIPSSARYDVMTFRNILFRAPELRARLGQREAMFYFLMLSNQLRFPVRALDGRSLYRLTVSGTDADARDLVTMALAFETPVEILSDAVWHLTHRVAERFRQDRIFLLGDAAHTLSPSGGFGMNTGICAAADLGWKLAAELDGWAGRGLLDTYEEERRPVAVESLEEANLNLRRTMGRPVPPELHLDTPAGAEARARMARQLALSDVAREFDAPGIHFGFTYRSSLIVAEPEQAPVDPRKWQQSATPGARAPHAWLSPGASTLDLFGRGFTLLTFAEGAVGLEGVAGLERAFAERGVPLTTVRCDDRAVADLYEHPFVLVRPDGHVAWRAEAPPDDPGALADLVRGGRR
In short: as §2

[7] = system: StaC-10x; assay: Isothermal titration calorimetry, FAD binding to StaC-10x; conditions: StaC-10x versus RebC
In short: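 It was used as isolated at ~33% FAD occupancy, because on-column KBr/urea stripping left the protein non-elutable. Concentration by BioRad protein assay against BSA standard. FAD titrated by ITC, two runs. Single-site Kb converted to an approximate Kd.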

Row | SMILES | Kd [1] | Kd [2] | Kd [3] | Kd [4] | Kd [5] | Kd [6] | FAD binding weaker than RebC [7]
1 | Cc1cc2nc3c(=O)[nH]c(=O)nc-3n(C[C@H](O)[C@H](O)[C@H](O)COP(=O)(O)OP(=O)(O)OC[C@H]3O[C@@H](n4cnc5c(N)ncnc54)[C@H](O)[C@@H]3O)c2cc1C [FAD, flavin adenine dinucleotide] | 31 nM | 15000 nM | 20 ± 12 nM | 59000 nM | 600 ± 55 nM | 73 ± 28 nM | 
2 | Cc1cc2nc3c(=O)[nH]c(=O)nc-3n(C[C@H](O)[C@H](O)[C@H](O)COP(=O)(O)OP(=O)(O)OC[C@H]3O[C@@H](n4cnc5c(N)ncnc54)[C@H](O)[C@@H]3O)c2cc1C [FAD] |  |  |  |  |  |  | 30 fold
